Data reported in ChEMBL document CHEMBL1649212, “AI-2/LuxS is involved in increased biofilm formation by Streptococcus intermedius in the presence of antibiotics” (2009).
The source made the active and inactive calls. No cut-off for these calls is given here.

Tests used:
[1] = test system: Streptococcus intermedius; assay: Antimicrobial activity against Streptococcus intermedius SI006 planktonic cells harboring luxS mutant gene assessed as bacterial count at 0.10 ug/ml in presence of 0.8 nM autoinducer 4,5-dihydroxy-2,3-pentanedione (Rvb =790.8 +/- 90.09 10^8 CFU/ml); format: functional
[2] = test system: Streptococcus intermedius; assay: Antimicrobial activity against Streptococcus intermedius SI006 biofilm harboring luxS mutant gene assessed as biofilm bacterial count at 0.10 ug/ml (Rvb =310.8 +/- 17.10 10^5 CFU/ml); format: functional
[3] = test system: Streptococcus intermedius; assay: Antimicrobial activity against Streptococcus intermedius NCTC 11324 assessed as growth inhibition at 0.7 ug/ml; format: functional
Method in brief: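 Broth microdilution MIC in ultra-low-binding 96-well plates, inoculum ≈4 × 10^5. Growth was read at 595 nm, and the MIC was taken as the lowest antibiotic concentration inhibiting growth.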

[4] = test system: Streptococcus intermedius; assay: Antimicrobial activity against Streptococcus intermedius NCTC 11324 biofilm assessed as biofilm bacterial count at 0.07 ug/ml (Rvb =402.9 +/- 26.88 10^5 CFU/ml); format: functional
[5] = test system: Streptococcus intermedius; assay: Antimicrobial activity against Streptococcus intermedius NCTC 11324 planktonic cells assessed as bacterial count at 0.08 ug/ml (Rvb =791.7 +/- 44.10 10^8 CFU/ml); format: functional
Method in brief: (§1)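 Planktonic wild-type cells were inoculated at ≈4 × 10^5 CFU/ml in TSB in ultra-low-binding plates. Media were without or with ampicillin (0.02 to 0.14 μg/ml), ciprofloxacin (0.10 to 0.35 μg/ml) or tetracycline (0.03 to 0.20 μg/ml). After 12 h at 37°C in 5% CO2 aerobic air, CFU were counted, run in parallel with the BacTiter-Glo ATP assay. Experiments were done three times in two parallels.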

[6] = test system: Streptococcus intermedius; assay: Antimicrobial activity against Streptococcus intermedius SI006 biofilm harboring luxS mutant gene assessed as biofilm bacterial count at 0.07 ug/ml (Rvb =310.8 +/- 17.10 10^5 CFU/ml); format: functional
[7] = test system: Streptococcus intermedius; assay: Antimicrobial activity against Streptococcus intermedius NCTC 11324 biofilm assessed as biofilm bacterial count at 0.05 ug/ml (Rvb =402.9 +/- 26.88 10^5 CFU/ml); format: functional
[8] = test system: Streptococcus intermedius; assay: Antimicrobial activity against Streptococcus intermedius SI006 planktonic cells harboring luxS mutant gene assessed as bacterial count at 0.15 ug/ml (Rvb =757.5 +/- 80.14 10^8 CFU/ml); format: functional
[9] = test system: Streptococcus intermedius; assay: Antimicrobial activity against Streptococcus intermedius SI006 planktonic cells harboring luxS mutant gene assessed as bacterial count at 0.08 ug/ml in presence of 0.8 nM autoinducer 4,5-dihydroxy-2,3-pentanedione (Rvb =790.8 +/- 90.09 10^8 CFU/ml); format: functional
[10] = test system: Streptococcus intermedius; assay: Antimicrobial activity against Streptococcus intermedius SI006 biofilm harboring luxS mutant gene assessed as biofilm bacterial count at 0.10 ug/ml in presence of 0.8 nM autoinducer 4,5-dihydroxy-2,3-pentanedione (Rvb =413.7 +/- 24.47 10^5 CFU/ml); format: functional
[11] = test system: Streptococcus intermedius; assay: Antimicrobial activity against Streptococcus intermedius SI006 planktonic cells harboring luxS mutant gene assessed as bacterial count at 0.10 ug/ml (Rvb =757.5 +/- 80.14 10^8 CFU/ml); format: functional
[12] = test system: Streptococcus intermedius; assay: Antimicrobial activity against Streptococcus intermedius SI006 biofilm harboring luxS mutant gene assessed as biofilm bacterial count at 0.07 ug/ml in presence of 0.8 nM autoinducer 4,5-dihydroxy-2,3-pentanedione (Rvb =413.7 +/- 24.47 10^5 CFU/ml); format: functional
[13] = test system: Streptococcus intermedius; assay: Antimicrobial activity against Streptococcus intermedius SI006 planktonic cells harboring luxS mutant gene assessed as bacterial count at 0.12 ug/ml in presence of 0.8 nM autoinducer 4,5-dihydroxy-2,3-pentanedione (Rvb =790.8 +/- 90.09 10^8 CFU/ml); format: functional
[14] = test system: Streptococcus intermedius; assay: Antimicrobial activity against Streptococcus intermedius SI006 planktonic cells harboring luxS mutant gene assessed as bacterial count at 0.15 ug/ml in presence of 0.8 nM autoinducer 4,5-dihydroxy-2,3-pentanedione (Rvb =790.8 +/- 90.09 10^8 CFU/ml); format: functional
[15] = test system: Streptococcus intermedius; assay: Antimicrobial activity against Streptococcus intermedius NCTC 11324 planktonic cells assessed as bacterial count at 0.15 ug/ml (Rvb =791.7 +/- 44.10 10^8 CFU/ml); format: functional; method in brief: as §1
[16] = test system: Streptococcus intermedius; assay: Antimicrobial activity against Streptococcus intermedius SI006 biofilm harboring luxS mutant gene assessed as biofilm bacterial count at 0.05 ug/ml (Rvb =310.8 +/- 17.10 10^5 CFU/ml); format: functional
[17] = test system: Streptococcus intermedius; assay: Antimicrobial activity against Streptococcus intermedius SI006 planktonic cells harboring luxS mutant gene assessed as bacterial count at 0.12 ug/ml (Rvb =757.5 +/- 80.14 10^8 CFU/ml); format: functional
[18] = test system: Streptococcus intermedius; assay: Antimicrobial activity against Streptococcus intermedius NCTC 11324 biofilm assessed as biofilm bacterial count at 0.10 ug/ml (Rvb =402.9 +/- 26.88 10^5 CFU/ml); format: functional
[19] = test system: Streptococcus intermedius; assay: Antimicrobial activity against Streptococcus intermedius NCTC 11324 planktonic cells assessed as bacterial count at 0.12 ug/ml (Rvb =791.7 +/- 44.10 10^8 CFU/ml); format: functional; method in brief: as §1
[20] = test system: Streptococcus intermedius; assay: Antimicrobial activity against Streptococcus intermedius NCTC 11324 planktonic cells assessed as bacterial count at 0.10 ug/ml (Rvb =791.7 +/- 44.10 10^8 CFU/ml); format: functional; method in brief: as §1
[21] = test system: Streptococcus intermedius; assay: Antimicrobial activity against Streptococcus intermedius SI006 biofilm harboring luxS mutant gene assessed as biofilm bacterial count at 0.05 ug/ml in presence of 0.8 nM autoinducer 4,5-dihydroxy-2,3-pentanedione (Rvb =413.7 +/- 24.47 10^5 CFU/ml); format: functional
[22] = test system: Streptococcus intermedius; assay: Antimicrobial activity against Streptococcus intermedius NCTC 11324 assessed as biofilm formation at 0.05 to 0.10 ug/ml; format: functional, organism-based
Method in brief: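 Wild-type NCTC 11324 was grown overnight in TSB and inoculated into TSB with ampicillin (0.02 to 0.10 μg/ml), ciprofloxacin (0.10 to 0.28 μg/ml) or tetracycline (0.05 to 0.30 μg/ml), added at time zero. Wells held plastic coverslips and were incubated 12 h at 37°C in 5% CO2 aerobic air. Biofilm was measured as described previously. Experiments were done three times in three parallels.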

[23] = test system: Streptococcus intermedius; assay: Antimicrobial activity against Streptococcus intermedius SI006 planktonic cells harboring luxS mutant gene assessed as bacterial count at 0.08 ug/ml (Rvb =757.5 +/- 80.14 10^8 CFU/ml); format: functional

## CN(C)[C@@H]1C(O)=C(C(N)=O)C(=O)[C@@]2(O)C(O)=C3C(=O)c4c(O)cccc4[C@@](C)(O)[C@H]3C[C@@H]12 [TETRACYCLINE]
[1]
  CFU: 25.2 ×10⁸ /ml
[2]
  CFU: 108.8 ×10⁵ /ml
[3]
  Activity: 0.7 µg/mL
[4]
  CFU: 637.1 ×10⁵ /ml
[5]
  CFU: 61.9 ×10⁸ /ml
[6]
  CFU: 253.1 ×10⁵ /ml
[7]
  CFU: 779.2 ×10⁵ /ml
[8]
  CFU: 2 ×10⁸ /ml
[9]
  CFU: 38.4 ×10⁸ /ml
[10]
  CFU: 486.2 ×10⁵ /ml
[11]
  CFU: 5.7 ×10⁸ /ml
[12]
  CFU: 253.1 ×10⁵ /ml
[13]
  CFU: 16.3 ×10⁸ /ml
[14]
  CFU: 10.1 ×10⁸ /ml
[15]
  CFU: 24.2 ×10⁸ /ml
[16]
  CFU: 333 ×10⁵ /ml
[17]
  CFU: 3 ×10⁸ /ml
[18]
  CFU: 610.5 ×10⁵ /ml
[19]
  CFU: 32 ×10⁸ /ml
[20]
  CFU: 44.5 ×10⁸ /ml
[21]
  CFU: 333 ×10⁵ /ml
[22]
  Activity: inactive
[23]
  CFU: 11.2 ×10⁸ /ml
